# Experimental data: ChEMBL document CHEMBL4368880, “Synthesis and biological evaluation of 3-(1,3,4-oxadiazol-2-yl)-1,8-naphthyridin-4(1H)-ones as cisplatin sensitizers” (Medchemcomm, 2018)
# Tests used:
# KB [1] = test: Growth inhibition of human KB cells at 5 uM after 24 hrs by MTT assay relative to control; assay type: functional; conditions: read-out: GI
# Procedure, shortened: (§1)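 Monolayers seeded 24 h before treatment, then exposed to compound, with DMEM or RPMI 1640 plus 10% FBS as growth medium. MTT (5 mg mL–1 stock) incubated 2–4 h at 37 °C, formazan dissolved in DMSO, and absorbance read at 570 nm. Growth inhibition reported as % of control.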
# HepG2 [2] = test: Growth inhibition of human HepG2 cells at 5 uM after 24 hrs by MTT assay relative to control; assay type: functional; conditions: HepG2, 24 h, read-out: GI; procedure, shortened: as §1
# HCT-116 [3] = test: Growth inhibition of human HCT116 cells at 5 uM after 24 hrs by MTT assay relative to control; assay type: functional; conditions: HCT-116, 24 h, read-out: GI; procedure, shortened: as §1
# HepG2 [4] = test: Growth inhibition of human HepG2 cells at 10 uM after 24 hrs by MTT assay relative to control; assay type: functional; conditions: HepG2, 24 h, read-out: GI; procedure, shortened: as §1
# A549 [5] = test: Growth inhibition of human A549 cells at 10 uM after 24 hrs by MTT assay relative to control; assay type: functional; conditions: A549, 24 h, read-out: GI; procedure, shortened: as §1
# A549 [6] = test: Growth inhibition of human A549 cells at 5 uM after 24 hrs by MTT assay relative to control; assay type: functional; conditions: A549, 24 h, read-out: GI; procedure, shortened: as §1
# L02 = test: Cytotoxicity against human LO2 cells assessed as reduction in cell growth at 5 to 10 uM after 24 hrs by MTT assay; assay type: cell-based; conditions: l02, 24 h
# HCT-116 [7] = test: Potentiation of cisplatin-induced antiproliferative activity against human HCT116 cells assessed as cell growth inhibition at 2.5 uM preincubated for 24 hrs followed by 2.5 uM cisplatin addition and measured after 48 hrs by MTT assay (reference value: 26.98 +/-2.84%); assay type: functional; conditions: read-out: GI
# HeLa [8] = test: Growth inhibition of human HeLa cells at 10 uM after 24 hrs by MTT assay relative to control; assay type: functional; conditions: read-out: GI; procedure, shortened: as §1
# MCF7 [9] = test: Growth inhibition of human MCF7 cells at 5 uM after 24 hrs by MTT assay relative to control; assay type: functional; conditions: MCF7, 24 h, read-out: GI; procedure, shortened: as §1
# MCF7 [10] = test: Growth inhibition of human MCF7 cells at 10 uM after 24 hrs by MTT assay relative to control; assay type: functional; conditions: MCF7, 24 h, read-out: GI; procedure, shortened: as §1
# HeLa [11] = test: Growth inhibition of human HeLa cells at 5 uM after 24 hrs by MTT assay relative to control; assay type: functional; conditions: read-out: GI; procedure, shortened: as §1
# KB [12] = test: Growth inhibition of human KB cells at 10 uM after 24 hrs by MTT assay relative to control; assay type: functional; conditions: read-out: GI; procedure, shortened: as §1
# HCT-116 [13] = test: Growth inhibition of human HCT116 cells at 2.5 uM after 24 hrs by MTT assay relative to control; assay type: functional; conditions: HCT-116, 24 h, read-out: GI; procedure, shortened: as §1
# HCT-116 [14] = test: Growth inhibition of human HCT116 cells at 10 uM after 24 hrs by MTT assay relative to control; assay type: functional; conditions: HCT-116, 24 h, read-out: GI; procedure, shortened: as §1
Compound,inhibition of growth at 5 µM (KB [1]),inhibition of growth at 5 µM (HepG2 [2]),inhibition of growth at 5 µM (HCT-116 [3]),inhibition of growth at 10 µM (HepG2 [4]),inhibition of growth at 10 µM (A549 [5]),inhibition of growth at 5 µM (A549 [6]),Activity (L02),inhibition of growth at 2.5 µM (HCT-116 [7]),inhibition of growth at 10 µM (HeLa [8]),inhibition of growth at 5 µM (MCF7 [9]),inhibition of growth at 10 µM (MCF7 [10]),inhibition of growth at 5 µM (HeLa [11]),inhibition of growth at 10 µM (KB [12]),inhibition of growth at 2.5 µM (HCT-116 [13]),inhibition of growth at 10 µM (HCT-116 [14])
O=c1c(-c2nnc(-c3ccc(Cl)cc3)o2)c[nH]c2ncc(-c3ccccc3)cc12,2.15%,5.1%,12.3%,14.9%,9.77%,1.44%,Non-Toxic,29.8%,31.3%,11.9%,26.9%,3.55%,19.5%,9.81%,21.6%
CS(=O)(=O)c1ccc(-c2cnc3[nH]cc(-c4nnc(-c5cccnc5)o4)c(=O)c3c2)cc1,–,–,9.26%,–,–,–,Non-Toxic,28.6%,–,–,–,–,–,4.32%,14.7%
O=c1c(-c2nnc(-c3ccc(F)cc3)o2)c[nH]c2ncc(-c3ccncc3)cc12,–,–,10.9%,–,–,–,Non-Toxic,19.6%,–,–,–,–,–,7.54%,20.5%
CS(=O)(=O)c1ccc(-c2cnc3[nH]cc(-c4nnc(-c5ccncc5)o4)c(=O)c3c2)cc1,2.16%,3.49%,5.61%,6.65%,12.1%,6.76%,Non-Toxic,29.2%,18.4%,2.35%,4.27%,7.08%,3.02%,2.64%,7.83%
CS(=O)(=O)c1ccc(-c2cnc3[nH]cc(-c4nnc(-c5ccccc5)o4)c(=O)c3c2)cc1,4.38%,5.46%,8.6%,6.98%,9.51%,8.17%,Non-Toxic,27.2%,17.5%,1.38%,2.83%,8.58%,5.2%,0.53%,15.7%
O=c1c(-c2nnc(-c3ccc(Cl)cc3)o2)c[nH]c2ncc(-c3cccnc3)cc12,–,–,15.9%,–,–,–,Non-Toxic,20.1%,–,–,–,–,–,10.4%,11.8%
CS(=O)(=O)c1ccc(-c2cnc3[nH]cc(-c4nnc(-c5ccc(Cl)cc5)o4)c(=O)c3c2)cc1,2.15%,11.2%,16.4%,11.6%,26.8%,23.8%,Non-Toxic,24.9%,1.64%,0.86%,13.1%,1.07%,9.3%,2.06%,17%
CS(=O)(=O)c1ccc(-c2cnc3[nH]cc(-c4nnc(-c5ccccn5)o4)c(=O)c3c2)cc1,–,–,11.3%,–,–,–,Non-Toxic,34.3%,–,–,–,–,–,5.37%,16.2%
CS(=O)(=O)c1ccc(-c2cnc3[nH]cc(-c4nnc(-c5ccc(F)cc5)o4)c(=O)c3c2)cc1,2.55%,9.45%,14.9%,11.1%,3.59%,3.11%,Non-Toxic,39.5%,15.7%,3.78%,8.1%,8.47%,7.58%,10.7%,18.6%
O=c1c(-c2nnc(-c3ccc(F)cc3)o2)c[nH]c2ncc(-c3cccnc3)cc12,–,–,11.1%,–,–,–,Non-Toxic,20.1%,–,–,–,–,–,9.87%,19.7%
N#Cc1ccc(-c2cnc3[nH]cc(-c4nnc(-c5ccc(F)cc5)o4)c(=O)c3c2)cc1,–,–,12.6%,–,–,–,Non-Toxic,25.6%,–,–,–,–,–,10.2%,18.9%
N#Cc1ccc(-c2cnc3[nH]cc(-c4nnc(-c5ccc(Cl)cc5)o4)c(=O)c3c2)cc1,7.35%,11.5%,17.9%,12.7%,12.5%,7.6%,Non-Toxic,35.4%,13.7%,4.65%,19.7%,4.8%,9.73%,13.7%,18.3%
